From PubChem
In the library only some 1.5% were active in any assay of this set; here they are far more common.
EBNA-1 inhibitor = blocks EBNA-1 binding to DNA; EBNA-1 DNA binding, fluorescence polarization; inhibition, % at 14.8 µM; 300,000 compounds, 0.34% hits; in the data active = inhibition above about 28%
LANA-H2A inh = blocks KSHV LANA binding to histone H2A/H2B. Q9QR71. cell-free LANA-H2A/H2B peptide, fluorescence polarization. inhibition, % (concentration not given with the values). 320,000 compounds, 0.6% hits. AID 2629; in the data active = inhibition mostly above about 10%, no sharp cut-off; inactive = mostly below about 6.7%
CSN inh = CSN deneddylation inhibition; Q92905; Purified CSN, SCF-Nedd8-OG deneddylation, fluorescence polarization; inhibition, % at 12.5 µM; 360,000 compounds, 0.38% hits; AID 651999;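 active = pattern-corrected inhibition above about 35%, with an unprinted fluorescence ratio check between 0.5 and 1.5, limit read from the data, passing the limit was not always enough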;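 also: 0% = enzyme with substrate and 100% = substrate without enzyme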
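Test system: Human Csn5 produced in HEK293T cells | Compound: 12.5 µM single point | Times: 90 min, room temperature | Signal: Fluorescence polarization readout | Read-out basis: % inhibition of substrate cleavage by Csn5 | Controls: no-enzyme wells high, enzyme-with-substrate wells low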
ZTA counter = blocks Epstein-Barr virus ZTA, an EBNA-1 counter-screen; ZTA-DNA binding, fluorescence polarization; inhibition, % at 11 µM; AID 2234; P03206; 320,000 compounds, 0.15% hits; in the data active = inhibition above about 33%
Bfl-1 A1 inh = inhibitors of the anti-apoptotic protein A1, read as caspase activation; MEF A1-2A-BIM cells, Caspase-Glo 3/7 luminescence, 3 h; percent of clofoctol response, vehicle zero; AID 2462; 330,000 compounds, 0.066% hits; caspase activation, % (concentration not given with the values);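 active = over half of replicate activation scores above 10%, or exactly half above 10 with the replicate mean above 10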
HNF4A DNA FP = change in binding of human HNF4 alpha to DNA; P41235; HNF4a-FITC DNA binding, fluorescence polarization, 1 h; activity change, % at 10 µM; 360,000 compounds, 0.3% hits; in the data active = activity change above about 30%, passing the limit was not always enough
Target sequence (P41235 whole entry, looked up): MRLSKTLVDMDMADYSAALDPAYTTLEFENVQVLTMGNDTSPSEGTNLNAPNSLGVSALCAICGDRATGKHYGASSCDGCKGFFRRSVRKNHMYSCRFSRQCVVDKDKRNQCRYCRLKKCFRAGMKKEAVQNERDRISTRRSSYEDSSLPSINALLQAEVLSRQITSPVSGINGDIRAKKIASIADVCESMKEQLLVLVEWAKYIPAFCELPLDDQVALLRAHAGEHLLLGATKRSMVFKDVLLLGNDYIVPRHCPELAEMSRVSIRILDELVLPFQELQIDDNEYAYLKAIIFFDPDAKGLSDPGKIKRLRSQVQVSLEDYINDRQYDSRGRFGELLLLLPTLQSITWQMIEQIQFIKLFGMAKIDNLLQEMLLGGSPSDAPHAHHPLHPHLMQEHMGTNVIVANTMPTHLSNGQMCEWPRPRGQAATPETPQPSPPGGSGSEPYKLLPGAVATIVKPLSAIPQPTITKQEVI
ZTA inh confirm = confirmation of Epstein-Barr virus ZTA DNA binding inhibitors | 320 compounds, 30% hits | inhibition, % at 11.1 µM | shares compounds with ZTA counter | Zta-ZRE DNA binding, fluorescence polarization;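 active = mean inhibition across triplicate runs above the hit threshold derived for the original primary screen, cut at about 33% in these data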;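 also: 0% = Zta with DMSO and 100% = wells lacking Zta protein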
EBNA-1 counter = counter-screen for ZTA inhibitors: EBNA-1 DNA binding inhibition; shares compounds with ZTA counter; fluorescence polarization; inhibition, % at 14.8 µM; 320 tested, under 10 active; AID 2362; call rule not given here
* hit, by the source's call.

Results for N#CCCn1nc(-c2ccccc2)c2ccccc2c1=O ?
EBNA-1 inhibitor: -1; LANA-H2A inh: -3; CSN inh: -4; ZTA counter: 9; Bfl-1 A1 inh: 0; HNF4A DNA FP: 4

What do the screens show for `C#CCOCCOCCOCCNc1nc(N2CCN(C(=O)CCCCCCCCCCNC(=O)[C@@H](CCSC)n3cc(CCO)nn3)CC2)nc(N2CCN(C(=O)CCCCCCCCCCNC(=O)[C@H]([C@@H](C)CC)n3cc(CCCCCN)nn3)CC2)n1`?
EBNA-1 inhibitor: 13; LANA-H2A inh: 7; ZTA counter: 70*; Bfl-1 A1 inh: -1; ZTA inh confirm: 43*; EBNA-1 counter: 4

What do the screens show for `CCc1nnc(NS(=O)(=O)c2ccc(NC(=S)NC(=O)/C=C/c3ccccc3)cc2)s1`?
EBNA-1 inhibitor: 1; LANA-H2A inh: -7; CSN inh: 4; ZTA counter: 37*; Bfl-1 A1 inh: 0; HNF4A DNA FP: -4; ZTA inh confirm: 13; EBNA-1 counter: 5

What do the screens show for `CCOC(=O)C1(C)NC(c2cccc(C)c2)C2C(=O)N(c3ccccc3)C(=O)C21` (stereo not drawn)?
EBNA-1 inhibitor: -8; LANA-H2A inh: 0; CSN inh: 0; ZTA counter: active; Bfl-1 A1 inh: 1; HNF4A DNA FP: -2; ZTA inh confirm: 11; EBNA-1 counter: 1

What do the screens show for `C#CCOCCOCCOCCNc1nc(N2CCN(C(=O)C([C@@H](C)CC)n3cc(C(N)CC(C)C)nn3)CC2)nc(N2CCN(C(=O)[C@H](CCC(=O)O)n3cc(C(N)[C@H](C)CC)nn3)CC2)n1` (stereo partly drawn)?
EBNA-1 inhibitor: 16; LANA-H2A inh: 0; CSN inh: 0; ZTA counter: 58*; Bfl-1 A1 inh: -1; HNF4A DNA FP: 1; ZTA inh confirm: 12; EBNA-1 counter: -1

What do the screens show for `CCOC(=O)c1sc2nc3c(SCCC#N)cc(C(=O)c4cc(F)ccc4O)cn3c(=O)c2c1C`?
EBNA-1 inhibitor: -11; LANA-H2A inh: 1; CSN inh: 16; ZTA counter: 13; Bfl-1 A1 inh: 0; HNF4A DNA FP: 36

What do the screens show for `CCOC(=O)N1CCN(C(C(=O)NC2CCCC2)C(C)C)CC1` (stereo not drawn)?
CSN inh: 1; HNF4A DNA FP: -6

Results for COc1ccc(Cn2c(N)c(S(=O)(=O)c3cccs3)c3nc4ccccc4nc32)cc1 ?
EBNA-1 inhibitor: 22; LANA-H2A inh: 2; CSN inh: -1; ZTA counter: 35*; Bfl-1 A1 inh: 0; HNF4A DNA FP: -1; ZTA inh confirm: 6; EBNA-1 counter: 5

Results for C/C(=N\NC(=S)NCCc1ccccc1)c1ccc(C#N)cc1 ?
EBNA-1 inhibitor: 14; LANA-H2A inh: -1; CSN inh: 3; ZTA counter: 38*; Bfl-1 A1 inh: 1; HNF4A DNA FP: 2; ZTA inh confirm: 5; EBNA-1 counter: 23

What do the screens show for `CCN1C(=O)[C@@H]2[C@@H]3CN(S(=O)(=O)c4ccc(C)cc4)[C@@H](c4cccc5ccccc45)[C@@H]3C(=O)C[C@@H]2C1=O`?
CSN inh: -2; HNF4A DNA FP: -3

Results for CC(C)NC(=O)C1C(c2ccc(C(F)(F)F)cc2)=Nc2ccccc2N1C(=O)c1cc2ccccc2[nH]1 (stereo not drawn) ?
CSN inh: 1; HNF4A DNA FP: 5

Results for CCn1c(CSc2nccn2C)nc2cc(C(=O)O)ccc21 ?
EBNA-1 inhibitor: 4; LANA-H2A inh: 2; CSN inh: 2; ZTA counter: 38*; Bfl-1 A1 inh: 0; HNF4A DNA FP: 0; ZTA inh confirm: 28; EBNA-1 counter: 16

What do the screens show for `O=C(CN1c2cccc3cccc(c23)S1(=O)=O)Nc1ccc(F)c(F)c1F`?
LANA-H2A inh: -3; CSN inh: -4; Bfl-1 A1 inh: 0; HNF4A DNA FP: -3

Results for COc1ccc(N(C(=O)c2snc(C(N)=O)c2N)C(C(=O)NC2CCCC2)c2cc(OC)ccc2OC)c(OC)c1 (stereo not drawn) ?
EBNA-1 inhibitor: 4; LANA-H2A inh: 7; CSN inh: -3; ZTA counter: -2; Bfl-1 A1 inh: 0; HNF4A DNA FP: 1

What do the screens show for `COc1ccc(NC(=O)CSc2nc3sc4c(c3c(=O)n2-c2ccc(OC)cc2)CCN(C)C4)cc1`?
EBNA-1 inhibitor: 7; LANA-H2A inh: -1; CSN inh: 98*; ZTA counter: 34*; Bfl-1 A1 inh: -1; HNF4A DNA FP: 6; ZTA inh confirm: 2; EBNA-1 counter: -2

How did C#CCOCCOCCOCCNc1nc(N2CCN(C(=O)CCCCCCCCCCNC(=O)Cn3cc(CCCCCN)nn3)CC2)nc(N2CCN(C(=O)CCCCCCCCCCNC(=O)[C@H](CO)n3cc(CCCCCN)nn3)CC2)n1 do in these assays?
EBNA-1 inhibitor: 6; LANA-H2A inh: -27; CSN inh: 22; ZTA counter: 50*; Bfl-1 A1 inh: 1; HNF4A DNA FP: 38*; ZTA inh confirm: 36*; EBNA-1 counter: -9

How did CC(C)C[C@@H](CN1CCC[C@H]1CN1C(=O)C(=O)NC[C@@H]1Cc1ccccc1)N1C[C@H](Cc2ccc(O)cc2)N(CC2CCCCC2)C(=O)C1=O do in these assays?
CSN inh: -3; HNF4A DNA FP: 1

How did O=C(O)c1ccc(S(=O)(=O)/N=C2\C=C(Nc3ccccc3F)C(=O)c3ccccc32)cc1 do in these assays?
EBNA-1 inhibitor: 2; LANA-H2A inh: 6; CSN inh: 27; ZTA counter: 62*; Bfl-1 A1 inh: -2; HNF4A DNA FP: 0; ZTA inh confirm: 69*; EBNA-1 counter: 11

Results for Cc1cc(SCC(=O)NCC(c2cccs2)N2CCOCC2)c(C)cc1Br (stereo not drawn) ?
EBNA-1 inhibitor: -8; LANA-H2A inh: 3; CSN inh: 0; ZTA counter: 6; Bfl-1 A1 inh: 2; HNF4A DNA FP: 0

Results for C#CCOCCOCCOCCNc1nc(N2CCN(C(=O)CCCCCCCCCCNC(=O)[C@H](CCCCN)n3cc(C)nn3)CC2)nc(N2CCN(C(=O)CCCCCCCCCCNC(=O)[C@@H]([C@H](C)CC)n3cc(CCCCCN)nn3)CC2)n1 ?
EBNA-1 inhibitor: 0; LANA-H2A inh: -61; CSN inh: 111*; ZTA counter: 70*; Bfl-1 A1 inh: 2; HNF4A DNA FP: 165; ZTA inh confirm: 44*; EBNA-1 counter: -7

Results for Cc1ccc(CNC(=O)c2c(-c3ccccc3Cl)noc2C)cc1 ?
EBNA-1 inhibitor: -14; LANA-H2A inh: -1; CSN inh: 0; ZTA counter: -9; Bfl-1 A1 inh: 1; HNF4A DNA FP: 3

What do the screens show for `CCCCNC(=O)c1nc(C2CCN(S(=O)(=O)c3ccc(C(F)(F)F)cc3)CC2)oc1-c1ccccc1`?
CSN inh: -1; HNF4A DNA FP: 2

Results for COc1cccc2c1C(=O)c1c(O)c3c(c(O)c1C2=O)C[C@@](O)(C(=O)CO)C[C@@H]3O[C@H]1C[C@H](N)[C@@H](O)[C@H](C)O1 ?
EBNA-1 inhibitor: 20; LANA-H2A inh: 27*; CSN inh: -74; ZTA counter: 72*; Bfl-1 A1 inh: 1; HNF4A DNA FP: -42; ZTA inh confirm: 106*; EBNA-1 counter: 12

How did O=S1(=O)CCN(C2CC2)CC1 do in these assays?
CSN inh: 1; HNF4A DNA FP: 0
